Test results as given in ChEMBL document CHEMBL1932946, “Design, synthesis and anticonvulsant evaluation of novel N-(4-substituted phenyl)-2-[4-(substituted) benzylidene]-hydrazinecarbothio amides” (Eur J Med Chem, 2012).
Calls of active or inactive are those of the source.

Columns and labels:
Mus musculus [1] = assay: Anticonvulsant activity in albino CF-1 mouse assessed as protection against subcutaneous metrazol-induced seizure at 300 mg/kg, ip after 0.5 hrs; format: functional, organism-based; set-up: dose 300 mg/kg
Procedure, shortened: (§1)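 Mice (male CF-1 albino, 18–25 g) pretreated i.p. with 30, 100 or 300 mg/kg in 0.5% methyl cellulose. Metrazol, at a dose convulsing 97% of animals, injected subcutaneously into the loose skin fold at the midline of the neck. Animals isolated and watched for 30 min for absence of seizure. Minimum dose active in half or more of mice recorded.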

[2] = Octanol-phosphate buffer partition coefficient, log P of the compound at 5 mg after 24 hrs by UV spectroscopic analysis; format: physicochemical
Procedure, shortened: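 5 mg compound added to 10 mL octanol plus 10 mL phosphate buffer in a stoppered tube. Mixture shaken mechanically 24 h at room temperature, then left 6 h in a separating funnel to equilibrate.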

Mus musculus [3] = assay: Neurotoxicity in albino CF-1 mouse assessed as minimum motor impairment at 300 mg/kg, ip after 0.5 hrs by rotarod test; format: toxicity, organism-based; set-up: dose 300 mg/kg, route intraperitoneal; settings: in vivo
Procedure, shortened: (§2)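 Minimal motor impairment assessed in male CF-1 albino mice (18–25 g) at 0.5 and 4 h after i.p. doses of 30, 100 and 300 mg/kg, given in 0.5% methyl cellulose. Minimum dose toxic in half or more of mice recorded.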

Mus musculus [4] = assay: Anticonvulsant activity in albino CF-1 mouse assessed as protection against maximal electroshock-induced seizures at 300 mg/kg, ip after 0.5 hrs; format: functional, organism-based; set-up: dose 300 mg/kg
Procedure, shortened: (§3)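 Male CF-1 albino mice (18–25 g) dosed i.p. at 30, 100 and 300 mg/kg as suspension in 0.5% methyl cellulose. 60 Hz alternating current, 50 mA, delivered 0.2 s via corneal electrodes primed with 0.5% tetracaine HCl electrolyte. Protection = abolition of hind limb tonic extensor component. Value reported is the minimum dose active in half or more of mice.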

Mus musculus [5] = assay: Anticonvulsant activity in albino CF-1 mouse assessed as protection against 6 Hz psychomotor seizure at 100 mg/kg, ip after 1 hr by minimal clonic seizure test; format: functional
Procedure, shortened: (§4)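 Male CF-1 albino mice (18–25 g) given compound i.p., suspended in 0.5% methyl cellulose, 100 mg/kg in screen. Four mice per time point challenged at 0.25, 0.5, 1.0, 2.0 and 4.0 h via corneal electrodes (32 mA, 3 s, 6 Hz). Protection = absence of psychomotor seizure (minimal clonic phase, automatistic behaviours). Scored as animals protected/tested.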

Mus musculus [6] = assay: Anticonvulsant activity in albino CF-1 mouse assessed as protection against maximal electroshock-induced seizures at 300 mg/kg, ip after 2 hrs; format: functional, organism-based; set-up: dose 300 mg/kg; procedure, shortened: as §3
Mus musculus [7] = assay: Anticonvulsant activity in ip dosed albino CF-1 mouse assessed as protection against maximal electroshock-induced seizures after 4 hrs; format: functional; settings: albino CF-1, ip, read-out: MED; procedure, shortened: as §3
Mus musculus [8] = assay: Anticonvulsant activity in albino CF-1 mouse assessed as protection against 6 Hz psychomotor seizure at 100 mg/kg, ip after 4 hrs by minimal clonic seizure test; format: functional, organism-based; set-up: dose 100 mg/kg; procedure, shortened: as §4
Mus musculus [9] = assay: Anticonvulsant activity in albino CF-1 mouse assessed as protection against 6 Hz psychomotor seizure at 100 mg/kg, ip after 2 hrs by minimal clonic seizure test; format: functional; procedure, shortened: as §4
Mus musculus [10] = assay: Anticonvulsant activity in albino CF-1 mouse assessed as protection against 6 Hz psychomotor seizure at 100 mg/kg, ip after 0.5 hrs by minimal clonic seizure test; format: functional; settings: route intraperitoneal; procedure, shortened: as §4
Mus musculus [11] = assay: Anticonvulsant activity in albino CF-1 mouse assessed as protection against subcutaneous metrazol-induced seizure at 300 mg/kg, ip after 4 hrs; format: functional, organism-based; set-up: dose 300 mg/kg; procedure, shortened: as §1
Mus musculus [12] = assay: Anticonvulsant activity in albino CF-1 mouse assessed as protection against 6 Hz psychomotor seizure at 100 mg/kg, ip after 0.25 hrs by minimal clonic seizure test; format: functional; procedure, shortened: as §4
Mus musculus [13] = assay: Neurotoxicity in albino CF-1 mouse assessed as minimum motor impairment at 300 mg/kg, ip after 4 hrs by rotarod test; format: toxicity, organism-based; set-up: dose 300 mg/kg, route intraperitoneal; settings: in vivo; procedure, shortened: as §2
Mus musculus [14] = assay: Anticonvulsant activity in ip dosed albino CF-1 mouse assessed as protection against subcutaneous metrazol-induced seizures after 0.5 hrs; format: functional; settings: albino CF-1, 0.5 h, read-out: MED
Procedure, shortened: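 Male CF-1 mice (18–25 g) were given compound i.p. at 30, 100 or 300 mg/kg, suspended in 0.5% methyl cellulose. Metrazol was injected subcutaneously into a loose skin fold at the neck midline, at the dose that induces convulsions in 97% of animals. Mice were isolated and watched for 30 min for absence of seizure. The value reported is the minimum dose active in half or more of mice.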

Mus musculus [15] = assay: Anticonvulsant activity in albino CF-1 mouse assessed as protection against maximal electroshock-induced seizures at 300 mg/kg, ip after 4 hrs; format: functional, organism-based; set-up: dose 300 mg/kg; procedure, shortened: as §3
Rattus norvegicus [16] = assay: Acute toxicity in albino Sprague-Dawley rat pilocarpine-induced status prevention model at 300 mg/kg, ip measured 2 hrs post pilocarpine challenge; format: organism-based; set-up: dose 300 mg/kg, route intraperitoneal; settings: in vivo
Procedure, shortened: (§5)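 Acute motor-impairment screen in the PISP programme, using male Sprague Dawley rats. Compound was suspended in 0.5% methyl cellulose and given i.p. at 100, 300 or 600 mg/kg. Two rats were used per dose. Behaviour was closely observed and recorded over a 4 h period at 0.25, 0.5, 1.0, 2.0 and 4.0 h. The result is scored as number toxic over number tested.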

Rattus norvegicus [17] = assay: Acute toxicity in albino Sprague-Dawley rat pilocarpine-induced status prevention model at 300 mg/kg, ip measured 0.25 hrs post pilocarpine challenge; format: organism-based; set-up: dose 300 mg/kg, route intraperitoneal; settings: in vivo; procedure, shortened: as §5
Rattus norvegicus [18] = assay: Acute toxicity in albino Sprague-Dawley rat pilocarpine-induced status prevention model at 100 mg/kg, ip measured 2 hrs post pilocarpine challenge; format: organism-based; set-up: dose 100 mg/kg, route intraperitoneal; settings: in vivo; procedure, shortened: as §5
Rattus norvegicus [19] = assay: Acute toxicity in albino Sprague-Dawley rat pilocarpine-induced status prevention model at 100 mg/kg, ip measured 1 hr post pilocarpine challenge; format: organism-based; set-up: dose 100 mg/kg, route intraperitoneal; settings: in vivo; procedure, shortened: as §5
Rattus norvegicus [20] = assay: Acute toxicity in albino Sprague-Dawley rat pilocarpine-induced status prevention model at 100 mg/kg, ip measured 0.25 hrs post pilocarpine challenge; format: organism-based; set-up: dose 100 mg/kg, route intraperitoneal; settings: in vivo; procedure, shortened: as §5
Rattus norvegicus [21] = assay: Acute toxicity in albino Sprague-Dawley rat pilocarpine-induced status prevention model at 600 mg/kg, ip measured 1 hr post pilocarpine challenge; format: organism-based; set-up: dose 600 mg/kg, route intraperitoneal; settings: in vivo; procedure, shortened: as §5
Rattus norvegicus [22] = assay: Acute toxicity in albino Sprague-Dawley rat pilocarpine-induced status prevention model at 300 mg/kg, ip measured 0.5 hrs post pilocarpine challenge; format: organism-based; set-up: dose 300 mg/kg, route intraperitoneal; settings: in vivo; procedure, shortened: as §5
Rattus norvegicus [23] = assay: Acute toxicity in albino Sprague-Dawley rat pilocarpine-induced status prevention model at 600 mg/kg, ip measured 2 hrs post pilocarpine challenge; format: organism-based; set-up: dose 600 mg/kg, route intraperitoneal; settings: in vivo; procedure, shortened: as §5
Rattus norvegicus [24] = assay: Acute toxicity in albino Sprague-Dawley rat pilocarpine-induced status prevention model at 300 mg/kg, ip measured 4 hrs post pilocarpine challenge; format: organism-based; set-up: dose 300 mg/kg, route intraperitoneal; settings: in vivo; procedure, shortened: as §5
Rattus norvegicus [25] = assay: Acute toxicity in albino Sprague-Dawley rat pilocarpine-induced status prevention model at 100 mg/kg, ip measured 4 hrs post pilocarpine challenge; format: organism-based; set-up: dose 100 mg/kg, route intraperitoneal; settings: in vivo; procedure, shortened: as §5
Rattus norvegicus [26] = assay: Acute toxicity in albino Sprague-Dawley rat pilocarpine-induced status prevention model at 600 mg/kg, ip measured 4 hrs post pilocarpine challenge; format: organism-based; set-up: dose 600 mg/kg, route intraperitoneal; settings: in vivo; procedure, shortened: as §5
Rattus norvegicus [27] = assay: Acute toxicity in albino Sprague-Dawley rat pilocarpine-induced status prevention model at 600 mg/kg, ip measured 0.25 hrs post pilocarpine challenge; format: organism-based; set-up: dose 600 mg/kg, route intraperitoneal; settings: in vivo; procedure, shortened: as §5
Rattus norvegicus [28] = assay: Acute toxicity in albino Sprague-Dawley rat pilocarpine-induced status prevention model at 300 mg/kg, ip measured 1 hr post pilocarpine challenge; format: organism-based; set-up: dose 300 mg/kg, route intraperitoneal; settings: in vivo; procedure, shortened: as §5
Rattus norvegicus [29] = assay: Acute toxicity in albino Sprague-Dawley rat pilocarpine-induced status prevention model at 600 mg/kg, ip measured 0.5 hrs post pilocarpine challenge; format: organism-based; set-up: dose 600 mg/kg, route intraperitoneal; settings: in vivo; procedure, shortened: as §5
Rattus norvegicus [30] = assay: Acute toxicity in albino Sprague-Dawley rat pilocarpine-induced status prevention model at 100 mg/kg, ip measured 0.5 hrs post pilocarpine challenge; format: organism-based; set-up: dose 100 mg/kg, route intraperitoneal; settings: in vivo; procedure, shortened: as §5

S=C(N/N=C/c1ccc(Oc2ccc(Br)cc2)cc1)Nc1ccc(Br)cc1
300 mg/kg: minimal effective dose (Mus musculus [7])
6.53: logP at 24 h [2]
inactive: Activity (Mus musculus [1]) | Activity (Mus musculus [4]) | Activity (Mus musculus [5]) | Activity (Mus musculus [6]) | Activity (Mus musculus [8]) | Activity (Mus musculus [9]) | Activity (Mus musculus [11]) | Activity (Mus musculus [12])
Non-toxic: Activity (Mus musculus [3]) | Activity (Mus musculus [13])
75%: Activity (Mus musculus [10])

CCCC(CCC)C(=O)[O-].[Na+] [VALPROATE SODIUM]
Non-toxic: Activity (Mus musculus [3]) | Activity (Mus musculus [13])
300 mg/kg: minimal effective dose (Mus musculus [14])
inactive: Activity (Mus musculus [15]) | Activity (Mus musculus [4]) | Activity (Mus musculus [6]) | Activity (Mus musculus [11])

Cc1cc(Oc2ccc(/C=N/NC(=S)Nc3ccc(Br)cc3)cc2)ccc1Cl
active: Activity (Mus musculus [12])
Non-toxic: Activity (Rattus norvegicus [16]) | Activity (Rattus norvegicus [17]) | Activity (Rattus norvegicus [18]) | Activity (Rattus norvegicus [19]) | Activity (Mus musculus [3]) | Activity (Rattus norvegicus [20]) | Activity (Rattus norvegicus [21]) | Activity (Rattus norvegicus [22]) | Activity (Rattus norvegicus [23]) | Activity (Mus musculus [13]) | Activity (Rattus norvegicus [24]) | Activity (Rattus norvegicus [25]) | Activity (Rattus norvegicus [26]) | Activity (Rattus norvegicus [27]) | Activity (Rattus norvegicus [28]) | Activity (Rattus norvegicus [29]) | Activity (Rattus norvegicus [30])
75%: Activity (Mus musculus [10])
inactive: Activity (Mus musculus [8])
50%: Activity (Mus musculus [5]; route intraperitoneal) | Activity (Mus musculus [9]; route intraperitoneal)
7.89: logP at 24 h [2]
